Compounds with a hit are over-represented: about 1.9% of the library has one in this group of screens.
IMP-1 inh-1 = inhibitors of Pseudomonas aeruginosa IMP-1 metallo-beta-lactamase; purified IMP-1, nitrocefin hydrolysis, epi-absorbance fluorescence; inhibition, % at 5.6 µM; hit rate 0.45% among 290,000;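 active means inhibition above the mean plus 3 SD of all compounds in the same screening run, cut at about 4.5% in these data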
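system = purified recombinant IMP-1 beta-lactamase | amount = 0.2 nM IMP-1, as dispensed | medium = HEPES buffer pH 7.1 with ZnSO4 and Brij 35 | times = 25 °C, 15 min preincubation, 25 min reaction | detection = plate fluorescence quenching by hydrolysis product, ex 480/em 530 nm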
VIM-2 inh = blocks Pseudomonas aeruginosa VIM-2 metallo-beta-lactamase. purified VIM-2, nitrocefin hydrolysis, epi-absorbance fluorescence. inhibition, % at 5.6 µM. hit rate 0.89% among 290,000. AID 1527;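 active means inhibition above the mean of all tested compounds plus 3 SD, cutoff set per screening run, cut at about 7.5% in these data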;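 further: red hydrolysis product quenches plate fluorescence so inhibitors raise well fluorescence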
NadD inh = inhibitors of Staphylococcus aureus NadD; purified NadD enzyme, colorimetric absorbance read-out; inhibition, % at 20 µM; hit rate 0.78% among 360,000; AID 602399; in the data active means inhibition above about 26%
core dimer inh = blocks dimerization of HCV core protein; TR-FRET GST/Flag-core106 dimerization, 1536-well; inhibition, % at 5 µM; hit rate 0.33% among 300,000; AID 1899;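 active means inhibition above the mean of all tested compounds plus 3 SD, set per screening campaign, cut at about 45% in these data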
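Material: GST/Flag-tagged HCV core106 proteins. Incubation: 4 h, 22.5 °C incubation. Read-out basis: inhibition (%) from 671 over 617 nm ratio. Measured by: TR-FRET, excitation 340 nm, emission 617 and 671 nm.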
IMP-1 inh-2 = IMP-1 inhibition, counter-screen for VIM-2 inhibitors. inhibition, % at 5.6 µM. purified IMP-1, nitrocefin hydrolysis, epi-absorbance fluorescence. shares compounds with VIM-2 inh. AID 1856. 1,300 tested, under 10 active; call rule not given here
VIM-2 FRET ctr = inhibits VIM-2 in FRET assay to exclude epi-absorbance artifacts | shares compounds with VIM-2 inh | purified VIM-2, CCF2 FRET substrate hydrolysis | inhibition, % at 5.6 µM | hit rate 23% among 1,300 | AID 1857;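 active means inhibition above the mean of all tested compounds plus 3 SD, cut at about 19% in these data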
TEM-1 inh = blocks E. coli TEM-1 beta-lactamase in VIM-2 selectivity screen; shares compounds with VIM-2 inh; Purified TEM-1, nitrocefin hydrolysis, epi-absorbance fluorescence; inhibition, % at 5.6 µM; hit rate 3% among 1,300;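 active means inhibition above that campaign's mean inhibition plus 3 SD, cut at about 0.46% in these data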
Target sequence (P62593 whole entry, looked up): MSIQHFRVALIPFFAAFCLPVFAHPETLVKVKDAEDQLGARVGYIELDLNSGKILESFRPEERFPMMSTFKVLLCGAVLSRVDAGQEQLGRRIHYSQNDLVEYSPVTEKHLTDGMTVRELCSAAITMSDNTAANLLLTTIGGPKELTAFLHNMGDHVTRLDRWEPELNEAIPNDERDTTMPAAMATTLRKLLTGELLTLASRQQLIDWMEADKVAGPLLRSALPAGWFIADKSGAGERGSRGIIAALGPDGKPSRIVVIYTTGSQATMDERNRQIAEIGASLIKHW
VIM-2 inh conf = confirmation of P. aeruginosa VIM-2 metallo-beta-lactamase inhibitors; shares compounds with VIM-2 inh; purified VIM-2, nitrocefin hydrolysis, epi-absorbance; inhibition, % at 5.6 µM; hit rate 96% among 1,300;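 active means inhibition of the VIM-2 beta-lactamase enzyme above about 11% from the earlier first-round screen, limit read from the data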
Numbers stand for hits; 0 = inactive; - = not tested or not shown.

SMILES | IMP-1 inh-1 | VIM-2 inh | NadD inh | core dimer inh | IMP-1 inh-2 | VIM-2 FRET ctr | TEM-1 inh | VIM-2 inh conf
CSc1nc(N)nc(SCC(=O)OC(C)C)c1C#N | 0 | 0 | 0 | 0 | - | - | - | -
O=C(C1CCCO1)N1N=C(c2ccc(Br)cc2)CC1c1ccco1 (stereo not drawn) | 0 | 18 | 0 | 0 | 0 | 57 | 0 | 36
NC(=O)N=Nc1c2[nH]c3ccccc3nc-2c2ccccc12 | 0 | 21 | 0 | 0 | 0 | 0 | 0 | 38
CSc1nc(NCc2ccco2)c2sc3nc(C(C)C)c4c(c3c2n1)CC(C)(C)OC4 | 0 | 0 | 0 | 0 | - | - | - | -
N/C(=N\OC(=O)/C=C/c1ccccc1)c1ccccn1 | 0 | 0 | 0 | 0 | - | - | - | -
Cc1cc(-c2ccc(/C=N/n3cnnc3)o2)ccc1Cl | 0 | 14 | 0 | 0 | 0 | 0 | 0 | 37
Cc1ccc2cccnc2c1N | 0 | 16 | 0 | 0 | 0 | 0 | 0 | 40
COc1ccc(C2=Nn3c(nnc3-c3ccco3)SC2)cc1OC | 0 | 23 | 0 | 0 | 0 | 0 | 0 | 31
CN1CCN(c2ccc(NC(=S)NC(=O)c3cccc4ccccc34)cc2)CC1 | 0 | 19.6 | 0 | 0 | 0 | 0 | 0 | 29.2
c1csc(C2=Nn3c(nnc3-c3ccncc3)SC2)c1 | 0 | 0 | 0 | 0 | - | - | - | -
O=C(O)CN1C(=O)/C(=C\c2cn(CC(=O)N3CCOCC3)c3ccccc23)SC1=S | 0 | 0 | 0 | 0 | - | - | - | -
CCCN(CC(=O)Nc1ccccc1C)C(=O)C1CCN(C(=O)Nc2ccccc2)CC1 | - | - | 0 | 0 | - | - | - | -
CC1(C)CC(=O)c2cnc(NCC3CCCO3)nc2C1 (stereo not drawn) | 6.0 | 0 | 0 | 0 | - | - | - | -
C[C@@H]1CN([C@@H](C)CO)C(=O)c2cc(-c3ccncc3)cnc2O[C@H]1CN(C)C(=O)c1cccc(F)c1 | - | - | 0 | - | - | - | - | -
CCc1cc(=O)oc2c(C)c(OC(C)C(=O)NCCCn3ccnc3)ccc12 (stereo not drawn) | 0 | 19.5 | 0 | 0 | 0 | 0 | 0 | 30.3
CCCCn1c(-c2ccco2)n[nH]c1=S | 0 | 42 | 0 | 0 | 0 | 72 | 0 | 53
Cc1ccc(-c2nn(-c3ccccc3)cc2/C=C(\C#N)c2cccc(C#N)c2)o1 | 0 | 0 | 0 | 0 | - | - | - | -
O=C(NCc1ccccc1F)Nc1nnc([C@@H]2C[C@H](O)[C@@H](CO)O2)s1 | - | - | 0 | - | - | - | - | -
Cn1cc(SCC(=O)N2CCCc3ccccc32)c2ccccc21 | 6.9 | 0 | 0 | 0 | - | - | - | -
Cc1onc(-c2ccccc2)c1C(=O)N/N=C/c1ccco1 | 0 | 34.1 | 0 | 0 | 0 | 0 | 0 | 0
CC1CCCN(CCCNC(=O)c2cc3c(s2)-c2ccccc2OC3)C1 (stereo not drawn) | 0 | 0 | 0 | 0 | - | - | - | -
CC(C)Cn1c(-c2ccccc2F)n[nH]c1=S | 0 | 19 | 0 | 0 | 0 | 30 | 0 | 21
Cc1c(C)c2c(OCC(=O)NCC(C)C)cc3c(c2oc1=O)CCC(C)(C)O3 | 0 | 0 | 0 | - | - | - | - | -
C=CCNC(=O)c1cc2c(=O)n3cccc(C)c3nc2s1 | 0 | 18.9 | 0 | 0 | 0 | 0 | 0 | 26.1
CCOC(=O)c1cnc2c(cnn2C)c1NCCC#N | 0 | 0 | 0 | 0 | - | - | - | -
SMILES | IMP-1 inh-1 | VIM-2 inh | NadD inh | core dimer inh | IMP-1 inh-2 | VIM-2 FRET ctr | TEM-1 inh | VIM-2 inh conf
O=C(CCNS(=O)(=O)c1ccc(OC(F)(F)F)cc1)Nc1cccc(S(=O)(=O)N2CCCC2)c1 | - | - | 0 | - | - | - | - | -
CCCCC(=O)Nc1nc(C)c(-c2csc(Nc3cc(OC)ccc3OC)n2)s1 | 0 | 0 | 0 | 0 | - | - | - | -
Cc1c(Br)c(C(=O)N2CCc3ccccc32)nn1C | 10 | 0 | 0 | 0 | - | - | - | -
c1ccc(C2=Nn3c(nnc3-c3n[nH]c4c3CCC4)SC2)cc1 | 0 | 0 | 0 | 0 | - | - | - | -
CC(=O)Nc1ccc2cc3ccc(NC(C)=O)cc3nc2c1 | 0 | 8.4 | 0 | 0 | - | - | - | -
CC(C)Cn1c(-c2ccco2)nc2c(c(=O)c3ccccc3n2C)c1=O | 0 | 13 | - | 0 | 0 | 0 | 0 | 32
Cc1cc(OCC(=O)NCCN2CCOCC2)c2c(C)c(C)c(=O)oc2c1 | 0 | 19 | 0 | 0 | 0 | 0 | 0 | 29
O=P(O)(O)c1ccccc1OCCCCCOc1ccccc1P(=O)(O)O | 0 | 62 | 0 | 0 | 0 | 76 | 0 | 66
Cc1ccc(C2=NN(C(=O)C3CCCO3)C(c3ccco3)C2)cc1 (stereo not drawn) | 0 | 14 | 0 | 0 | 0 | 27 | 0 | 17
COc1cc2ncnc(NCCCN3CCOCC3)c2cc1OC | 0 | 0 | 0 | 0 | - | - | - | -
CCCNC(=O)C1(C)CCN(C(=O)C2(c3ccc(Cl)cc3)CCCC2)C1 (stereo not drawn) | - | - | 0 | - | - | - | - | -
O=C(/C=C/c1cccs1)Nc1ccc(N2CCOCC2)c(S(=O)(=O)Nc2ccccc2Cl)c1 | 0 | 0 | 0 | 0 | - | - | - | -
CC(C)NC(=O)COc1ccccc1C#N | 0 | 0 | 0 | 0 | - | - | - | -
CCN(CC)c1ccc(S(=O)(=O)N2CCOCC2)cc1NC(=O)CSC(=S)N1CCCC1 | 0 | 0 | 0 | 0 | - | - | - | -
Cc1ccc(S(=O)(=O)Nc2cc(C(F)(F)F)ccc2N2CCOCC2)c(C)c1 | 0 | 0 | 0 | 0 | - | - | - | -
Cn1c(C(=O)NC2CCCC2)cc2c(=O)n(C)c3ccccc3c21 | 0 | 18 | 0 | 0 | 0 | 0 | 0 | 21
O=C(CSc1ccccc1)OCC(=O)N1CCN(C(=O)c2ccco2)CC1 | - | - | 0 | - | - | - | - | -
Cc1nc(S/C(=C\c2ccc(-c3ccc(C(=O)O)c(Cl)c3)o2)C(=O)O)n[nH]1 | 0 | 16 | 0 | - | 0 | 17 | 0 | 17
CCOC(=O)C1=C(C)N=c2s/c(=C/c3ccco3)c(=O)n2C1c1cccc(OC)c1 (stereo not drawn) | 0 | 0 | - | 48 | - | - | - | -
CSc1nc(C)c2c(n1)N(c1ccc(O)cc1)CC2 | 0 | 16 | 0 | 0 | 0 | 0 | 0 | 27
C=CCON/C(CCC)=C1\C(=O)C(C(=O)OC)C(C)(C)CC1=NC (stereo not drawn) | 0 | 0 | 0 | 0 | - | - | - | -
COc1ccc(C(=O)Sc2nncc3ccccc23)cc1 | 0 | 0 | 0 | 0 | - | - | - | -
CCOC(=O)c1cnc2c(cnn2C)c1NCCCN(C)C | 0 | 8.4 | 0 | 0 | - | - | - | -
CCCCn1c(-c2ccoc2C)n[nH]c1=S | 0 | 16 | 0 | 0 | 0 | 45 | 0 | 30
CCc1n[nH]c(=S)n1/N=C/C(C)=C\c1ccccc1 | 0 | 57 | 0 | 0 | 0 | 83 | 0 | 70
Cn1c(C(=O)NCc2ccccn2)cc2c(=O)n(C)c3ccccc3c21 | 0 | 16 | 0 | 0 | 0 | 0 | 0 | 25
N#CC1=C2N=C(N)c3ccccc3N2C2=C(C(=O)CCC2)C1c1ccccc1F (stereo not drawn) | 0 | 0 | 0 | 0 | - | - | - | -
CCOC(=O)c1sc2nc(C)nc(NC3CCC(O)CC3)c2c1C (stereo not drawn) | 0 | 23 | 0 | 0 | 0 | 0 | 0 | 32
